{"source": "ChEMBL document CHEMBL1122159", "about": "“Effects of certain hallucinogenic amphetamine analogues on the release of [3H]serotonin from rat brain synaptosomes” (J Med Chem, 1982)", "format_in_all_cases": "functional", "key": {"Rattus norvegicus [1]": {"species_on_record": "Rattus norvegicus", "assay": "Ability to induce [3H]5-HT release from prelabeled rat whole brain synaptosome preparations and the K value was determined", "how_it_was_run": "(§1)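 Rat whole brain homogenised in ice-cold 0.32 M sucrose. Synaptosomes were isolated on a 1.2/0.8 M sucrose step gradient, preincubated 5 min at 37 °C in oxygenated Krebs-Henseleit, then loaded 5 min with [3H]5-HT (10^-7 M). Filter-retained synaptosomes were washed and superfused at 0.5 mL/min. 1-min fractions were counted for 5 min before and 10 min after drug addition. Efflux rate constant K taken from semilog plots; means of 3-4 experiments.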"}, "Rattus norvegicus [2]": {"species_on_record": "Rattus norvegicus", "assay": "Ability to induce [3H]-5-HT release from prelabeled rat whole brain synaptosome preparations and the activity was determined as percent of total released"}, "Rattus norvegicus [3]": {"species_on_record": "Rattus norvegicus", "assay": "Ability to induce [3H]5-HT release from prelabeled rat whole brain synaptosome preparations; Relative rate of release to that of control was determined", "how_it_was_run": "as §1"}, "Rattus norvegicus [4]": {"species_on_record": "Rattus norvegicus", "assay": "Ability to induce [3H]5-HT release from prelabeled rat whole brain synaptosome preparations at 10e-7 M concentration", "how_it_was_run": "as §1"}, "Rattus norvegicus [5]": {"species_on_record": "Rattus norvegicus", "assay": "Ability to induce [3H]-5-HT release from prelabeled rat whole brain synaptosome preparations at 10e-5 M concentration", "how_it_was_run": "as §1"}, "Rattus norvegicus [6]": {"species_on_record": "Rattus norvegicus", "assay": "Ability to induce [3H]5-HT release from prelabeled rat whole brain synaptosome preparations at 10e-6 M concentration", "how_it_was_run": "as §1"}, "Rattus norvegicus [7]": {"species_on_record": "Rattus norvegicus", "assay": "Ability to induce [3H]5-HT release from prelabeled rat whole brain synaptosome preparations and the K value was determined at 10e-5 M", "how_it_was_run": "as §1"}}}
{"compound": "CC(C)(N)Cc1ccc2c(c1)OCO2", "values": [{"measurement": "K", "setting": "Rattus norvegicus [1]", "value": 175, "unit": "min⁻¹"}, {"measurement": "Total release", "setting": "Rattus norvegicus [2]", "value": 45.2, "unit": "%"}, {"measurement": "Relative rate", "setting": "Rattus norvegicus [3]", "value": 1.09}]}
{"compound": "CN[C@H](C)Cc1ccc2c(c1)OCO2", "values": [{"measurement": "K", "setting": "Rattus norvegicus [4]", "value": "1.49e+06", "unit": "min⁻¹"}, {"measurement": "K", "setting": "Rattus norvegicus [5]", "value": "2.74e+06", "unit": "min⁻¹"}, {"measurement": "K", "setting": "Rattus norvegicus [6]", "value": "1.73e+06", "unit": "min⁻¹"}]}
{"compound": "CNC(C)(C)Cc1ccc2c(c1)OCO2", "values": [{"measurement": "K", "setting": "Rattus norvegicus [1]", "value": 169, "unit": "min⁻¹"}, {"measurement": "Total release", "setting": "Rattus norvegicus [2]", "value": 44.3, "unit": "%"}, {"measurement": "Relative rate", "setting": "Rattus norvegicus [3]", "value": 1.06}]}
{"compound": "COc1ccc(CC(C)(C)N)cc1", "values": [{"measurement": "Total release", "setting": "Rattus norvegicus [2]", "value": 45, "unit": "%"}, {"measurement": "Relative rate", "setting": "Rattus norvegicus [3]", "value": 1.06}]}
{"compound": "COc1ccc(CC(C)N)cc1", "note": "(single isomer, unassigned)", "values": [{"measurement": "K", "setting": "Rattus norvegicus [7]", "value": "2.3e+06", "unit": "min⁻¹"}, {"measurement": "K", "setting": "Rattus norvegicus [1]", "value": "280 10e4min-1"}, {"measurement": "Total release", "setting": "Rattus norvegicus [2]", "value": 57.8, "unit": "%"}, {"measurement": "Relative rate", "setting": "Rattus norvegicus [3]", "value": 1.76}, {"measurement": "K", "setting": "Rattus norvegicus [4]", "value": "1.34e+06", "unit": "min⁻¹"}, {"measurement": "K", "setting": "Rattus norvegicus [6]", "value": "2.55e+06", "unit": "min⁻¹"}]}
{"compound": "C[C@H](N)Cc1ccc2c(c1)OCO2", "values": [{"measurement": "K", "setting": "Rattus norvegicus [4]", "value": "1.78e+06", "unit": "min⁻¹"}, {"measurement": "K", "setting": "Rattus norvegicus [5]", "value": "3.07e+06", "unit": "min⁻¹"}, {"measurement": "K", "setting": "Rattus norvegicus [6]", "value": "2.42e+06", "unit": "min⁻¹"}]}
{"compound": "COc1ccc(C[C@@H](C)N)cc1", "values": [{"measurement": "K", "setting": "Rattus norvegicus [4]", "value": "1.39e+06", "unit": "min⁻¹"}, {"measurement": "K", "setting": "Rattus norvegicus [5]", "value": "3.07e+06", "unit": "min⁻¹"}, {"measurement": "K", "setting": "Rattus norvegicus [6]", "value": "2.28e+06", "unit": "min⁻¹"}]}
{"compound": "CN[C@@H](C)Cc1ccc2c(c1)OCO2", "values": [{"measurement": "K", "setting": "Rattus norvegicus [4]", "value": "1.68e+06", "unit": "min⁻¹"}, {"measurement": "K", "setting": "Rattus norvegicus [5]", "value": "2.62e+06", "unit": "min⁻¹"}, {"measurement": "K", "setting": "Rattus norvegicus [6]", "value": "2.84e+06", "unit": "min⁻¹"}]}
{"compound": "C[C@@H](N)Cc1ccc2c(c1)OCO2", "values": [{"measurement": "K", "setting": "Rattus norvegicus [4]", "value": "2.14e+06", "unit": "min⁻¹"}, {"measurement": "K", "setting": "Rattus norvegicus [5]", "value": "3.21e+06", "unit": "min⁻¹"}, {"measurement": "K", "setting": "Rattus norvegicus [6]", "value": "2.02e+06", "unit": "min⁻¹"}]}
